From PubChem
Yeast lifespan up – compounds extending yeast replicative lifespan, primary screen, S. cerevisiae, OD615; inhibition of the nicotinamide effect, % at 10 µM; 130,000 tested, 0.68% active; S. cerevisiae growth with nicotinamide; deaD strain in restrictive glucose medium;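 active = inhibition above a set limit, placed 3 SD over the median of all compounds, cut at about 26% in these data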;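 note: 0% = nicotinamide-treated wells and 100% = cells grown without nicotinamide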
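assay system = DeaD-strain S. cerevisiae | measured by = absorbance at 615 nm | probe or stimulus = nicotinamide 1.5 mM | buffer or medium = CSMM-D glucose medium, restrictive | times = 48 h at 30 °C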
Yeast growth inh – growth inhibitors of yeast BB579 in restrictive medium, primary screen, yeast lifespan-shortening project, S. cerevisiae. inhibition, % at 10 µM. OD615, 48 h. 140,000 tested, 0.51% active;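 active = inhibition above a set limit, 3 SD over the mean compound inhibition, cut at about 44% in these data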
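Assay system: S. cerevisiae DeaD strain BB579 yeast. Medium: CSMM-D restrictive synthetic medium containing dextrose (glucose). Times: 4 h cell preincubation, 48 h compound exposure, 30 °C humidified. Signal: OD615 turbidity measurement. Benchmarks: positive control amphotericin B 10 µg/mL.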
RAM network inh – inhibitors of the yeast RAM network, primary screen, dse1pr::URA3 reporter, 5-FOA selection; inhibition, % at 50 µM; S. cerevisiae dse1pr::URA3 reporter, 5-FOA growth OD615, 2 d; analog-sensitive cbk1-as2 kinase mutant strain; 190,000 tested, 1.8% active;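 active = inhibition above a set limit, 3 SD over mean compound inhibition, cut at about 8.4% in these data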;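 note: 0% = DMSO-only wells with no growth and 100% = 10 µM 1-NA-PP1 full growth; inhibition rescues growth on 5-FOA so higher OD means more RAM inhibition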
Starred values were filed as active, the others as inactive; . = no result shown. In the library only some 2.6% were active in any assay of this set; here they are far more common.

SMILES | Yeast lifespan up | Yeast growth inh | RAM network inh
CC(=O)NC(CCS(C)(=O)=O)C(=O)Nc1ccc2c(c1)OCO2 (stereo not drawn) | 9 | 44* | 2
O=C(CSc1nncs1)NC(=O)NC1CCCC1 | . | . | 0
COc1ccc(S(=O)(=O)N2CCC(C(=O)Nc3ccc4c(c3)OCCO4)CC2)cc1OC | -5 | -34 | 11*
COc1ccc(C(=O)Nc2cc(OC)c(Cl)cc2Cl)cc1 | . | . | 5
O=C(CCc1nnc(CCC2CCCCC2)o1)NCCc1cccnc1 | . | . | 0
O=C(CNS(=O)(=O)c1ccccc1)OCC(=O)c1ccc(OC(=O)c2ccccc2)cc1 | -3 | 3 | 4
O=C(Nc1nc(COc2ccccc2)cs1)C12CC3CC(CC(C3)C1)C2 | 8 | -34 | 9.4*
CCCn1c(C)cc(/C=C(\C#N)C(=O)OCC(=O)Nc2cccc(OC)c2)c1C | -2 | -82 | 8.9*
O=C(Cn1ccc2ccccc2c1=O)NCCC(=O)N1CCN(c2cccc(Cl)c2)CC1 | 1 | -80 | 9.7*
O=C(C(Cc1ccccc1)n1cccc1)N1CCN(Cc2ccccc2)CC1 (stereo not drawn) | -1 | 35 | 0
COC(=O)c1sc(S(=O)(=O)Nc2ccc(Br)cc2)c(C(=O)OC)c1C | 42* | -12 | 8.7*
COc1ccc(C2CC(c3ccccc3)=NN2S(=O)(=O)c2ccc(C)cc2)c(OC)c1 (stereo not drawn) | 7 | 4 | 5
COc1cccc(OCCNC(=O)c2cc([N+](=O)[O-])cc([N+](=O)[O-])c2)c1 | . | . | 2
CSC1=C(C#N)C(c2ccccc2Cl)C2=C(N1)c1ccccc1C2=O (stereo not drawn) | 28* | -21 | 3
S=C(NCCc1ccccc1)NCc1cccs1 | -6 | 14 | 0
Nc1ncncc1-c1ccc([N+](=O)[O-])cc1 | -17 | -9 | 0
COC(=O)c1sc(-c2ccccc2)cc1NC(=O)c1ccc(F)cc1 | 1 | -29 | 3
CCc1ccc(NC(=S)N2CCN(c3cccc(OC)c3)CC2)cc1 | . | . | 4
Cc1ccnc2ccc(SC(F)(F)F)cc12 | . | . | 1
COC(=O)/C(=C/c1cn(C)c2ccccc12)[N+](=O)[O-] | 74* | -61 | -1
COc1ccc(O[C@H]2C=C[C@@H](c3ccccc3)O[C@@H]2COC(=O)CC/C(C)=N/OC[C@@H](O)COCc2ccco2)cc1 | 1 | -29 | 7
Cc1c(Br)cccc1NC(=O)c1sccc1-n1cccc1 | -6 | -54 | 3
CCc1cccc2c(C(=O)COC(=O)c3ccc([N+](=O)[O-])s3)c[nH]c12 | -9 | 98* | 3
COc1cccc2c(=O)c3ccoc3n(C)c12 | . | . | 1
COc1ccc(NC(=O)C(Sc2ccccc2)c2ccccc2)c(OC)c1 (stereo not drawn) | 2 | -9 | 2
SMILES | Yeast lifespan up | Yeast growth inh | RAM network inh
CCCCCC/C(C)=C1/SC(=S)NC1=O | -13 | 95* | 2
O=C(O)c1c[nH]c(=S)n1-c1ccc(F)cc1 | 103* | -33 | 1
S=C(NCCCN1CCOCC1)Nc1cccc(-c2nnc3n2CCCCC3)c1 | . | . | 0
Cc1cc([N+](=O)[O-])c2[nH]c(C(=O)N/N=C/c3ccccc3C(=O)O)c(-c3ccccc3)c2c1 | -14 | -65 | 8.7*
COc1ccc(NC(=O)COC(=O)Cc2ccc(-c3ccccc3)cc2)c(OC)c1 | 0 | -21 | 7
CSc1nc(S(=O)(=O)c2ccccc2)c(Cl)s1 | . | . | 2
C=CCn1c(=O)[nH]c2cc(C(=O)N3CCN(c4cccc(Cl)c4)CC3)ccc2c1=O | -3 | -21 | 4
O=C(Nc1ccccc1Cl)c1ccccc1Cl | -16 | 3 | 1
Cc1ccc(C(=O)CSc2cc(C)nc(SCC(=O)c3ccccc3)n2)cc1 | -3 | -24 | 7
OC1(c2ccccc2)CN(c2ccccc2)C2=[N+]1CCS2 (stereo not drawn) | 17 | -16 | 3
Cc1ccc(C(=O)n2nnc3ccccc32)cc1[N+](=O)[O-] | 32* | -32 | 2
Cc1c(C(=O)Nc2ccc(OCc3ccccc3)cc2)cccc1[N+](=O)[O-] | -11 | -55 | 5
CCN(c1ccc(N=Cc2c(O)n(Cc3ccc(OC)cc3)c(=O)c3ccccc23)cc1)C(C)C | . | . | 4
COc1ccc(NC(=S)N/N=C/c2cccn2Cc2ccc(F)cc2)cc1 | . | . | 5
CSc1nc(C)cc(Oc2ccccc2)n1 | . | . | 1
O=C(COc1ccc(OCc2ccccc2)cc1)NN=C1CCCC1 | . | . | -1
Cc1onc(-c2ccccc2Cl)c1C(=O)NC(=S)Nc1ccccc1F | . | . | 11*
CC1=NOC(=O)/C1=C/c1ccc(-c2ccc(Cl)cc2)o1 | -7 | 92* | 3
O=C(Nc1ccc(F)cc1)C1CCCO1 (stereo not drawn) | . | . | 1
O=C(N/N=C/c1ccc(Br)cc1)c1ccccc1-n1cccc1 | -23 | -16 | 1
Cc1ccc(C(C)C)c(OCc2nnc(SCC(=O)Nc3ncc(C)s3)n2C)c1 | 8 | -73 | 8.6*
Cc1cc(O)c(/C=N/OCc2ccc(Cl)cc2Cl)c(=O)o1 | . | . | 1
COC(=O)c1c(NC(=S)Nc2ccc(CC(=O)O)cc2)sc(C)c1C | 4 | -15 | 10*
Cc1nc(Nc2ccc(Cl)c(Cl)c2)sc1C(=O)Nc1ccccc1 | 0 | 79* | 4
Cc1ccc(C(=O)N2CCCC2)cc1S(=O)(=O)Nc1cccc(C)c1C | . | . | -2
SMILES | Yeast lifespan up | Yeast growth inh | RAM network inh
COc1ccccc1N1CCN(c2nc3ccccn3c(=O)c2C=O)CC1 | -6 | -21 | 1
Cc1ccccc1OCCNc1cc(N2CCNCC2)ccc1[N+](=O)[O-] | . | . | 1
Cc1c(N/C=C/C(=O)c2ccc(Cl)cc2)c(=O)n(-c2ccccc2)n1C | 10 | -37 | 4
CC(C)(C)c1[nH]nc2c1C(c1ccc(OC(=O)c3ccco3)cc1)C(C#N)=C(N)O2 (stereo not drawn) | -3 | -84 | 10*
COc1ccc(NC(=O)c2cc(S(=O)(=O)NCC3COc4ccccc4O3)ccc2F)cc1 (stereo not drawn) | 1 | -16 | 2
O=C(/C=C/c1c(Cl)nc2ccccn12)Nc1ccc(F)cc1 | . | . | 1
CCn1c2ccccc2c2cc(NC(=O)COC(=O)c3cc(S(N)(=O)=O)c(Cl)cc3Cl)ccc21 | . | . | 5
COc1cc(/C=C(\C#N)C(=O)N2CCOCC2)ccc1OCc1ccccc1 | . | . | 4
CCCCNC(=O)CCCCCNS(=O)(=O)c1ccc(Br)cc1 | . | . | 2
CC(NC(=O)CN(C)Cc1cccs1)c1ccccc1 (stereo not drawn) | . | . | 3
O=C1CC(c2ccc(F)cc2)CC(O)=C1C=NCCN1CCN(C(=O)Nc2ccccc2)CC1 (stereo not drawn) | 90* | -36 | 0
CCCCCCCOc1ccc(-c2ccc(C#N)cn2)cc1 | -2 | -12 | 10*
O=C(NCC1CCCO1)C(c1ccc(F)cc1)N(CC1CCCO1)C(=O)c1ccc(-c2ccccc2)[nH]1 (stereo not drawn) | . | . | 3
CCCC(=O)Nc1cccc(C(=O)Nc2ccccc2OCC)c1 | . | . | -1
